Assay results from ChEMBL document CHEMBL1153146, “Novel potent apoA-I peptide mimetics that stimulate cholesterol efflux and pre-beta particle formation in vitro” (Bioorg Med Chem Lett, 2010).
pEC50, pIC50: −log10 of the molar value. Converted amounts (≈) assume the structure as drawn. Non-standard residues stand in square brackets, D forms with d. Residues, ends and D or L forms follow the SMILES beside them. Aib = CC(C)(N)C(=O)O

What was measured:
RAW264.7 [1] = test: Induction of [3H]cholesterol efflux in mouse RAW264.7 cells after 24 hrs by scintillation counting; format: functional, cell-based; settings: Mus musculus, RAW264.7; read-out: EC50
Outline: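 Cholesterol efflux from RAW macrophages; EC50 reported in µM as the mean of three experiments.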

[2] = Toxicity in human RBC assessed as hemolysis; format: cell-based, Erythrocyte; settings: red blood cells (RBC)
Outline: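 Red blood cell lysis assay; cytotoxicity reported as IC50 in µM.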

RAW264.7 [3] = test: Cytotoxicity against mouse RAW264.7 cells after 24 hrs by MTT assay; format: cell-based; settings: RAW264.7, 24 h
Outline: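 RAW macrophage cytotoxicity examined at peptide concentrations up to 160 µM.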

Plasma [4] = test: Increase in pre-beta-HDL level in human plasma after 1 hr by ELISA; format: functional, cell-free
Outline: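 Peptides were titrated into human plasma, with concentrations expressed in µg/ml, and pre-β-HDL was read out by ELISA using a pre-β antibody.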

Plasma [5] = test: Incorporation into HDL fraction in wild type mouse plasma at 0.25 mg/ml after 2 hrs by size exclusion chromatography analysis
RAW264.7 [6] = test: Induction of [3H]cholesterol efflux in mouse RAW264.7 cells at 30 uM after 24 hrs by scintillation counting; format: functional, cell-based
RAW264.7 [7] = test: Induction of [3H]cholesterol efflux in mouse RAW264.7 cells at 100 uM after 24 hrs by scintillation counting; format: functional, cell-based
[8] = Toxicity in human RBC assessed as minimum lytic concentration; format: cell-based; settings: erythrocyte

Row | Structure (SMILES) | pIC50 [2] | pIC50 (RAW264.7 [3]) | MLC [8] [µg/mL] | also measured
1 | C=CCCCCC[C@H](NC(=O)[C@H](CCC(=O)O)NC(=O)[C@H](CC(N)=O)NC(=O)[C@H](CC(C)C)NC(=O)[C@H](CCCCN)NC(=O)[C@H](CCC(=O)O)NC(=O)[C@H](CCCNC(=N)N)NC(=O)[C@@H](CCCCC=C)NC(=O)[C@H](CCC(=O)O)NC(=O)[C@H](CC(=O)O)NC(=O)[C@H](CC(C)C)NC(=O)[C@@H](NC(=O)[C@@H]1CCCN1)C(C)C)C(=O)N[C@@H](CC(C)C)C(=O)N[C@@H](CCC(=O)O)C(=O)N[C@@H](C)C(=O)N[C@@H](CC(C)C)C(=O)N[C@@H](CCCCN)C(=O)N[C@@H](CCC(N)=O)C(=O)N[C@@H](CCCCN)C(=O)N[C@@H](CC(C)C)C(=O)N[C@@H](CCCCN)C(=O)O | < 3.80 | < 3.80 | – | pEC50 (RAW264.7 [1]): 6.10; IC50 (Plasma [4]): Active; IC50 (Plasma [5]): Active
2 | C=CCCC[C@H](NC(=O)[C@H](CCC(=O)O)NC(=O)[C@H](CC(N)=O)NC(=O)[C@H](CC(C)C)NC(=O)[C@H](CCCC=C)NC(=O)[C@H](CCC(=O)O)NC(=O)[C@H](CCCNC(=N)N)NC(=O)[C@H](Cc1ccccc1)NC(=O)[C@H](CCC(=O)O)NC(=O)[C@H](CC(=O)O)NC(=O)[C@H](CC(C)C)NC(=O)[C@@H](NC(=O)[C@@H]1CCCN1)C(C)C)C(=O)N[C@@H](CC(C)C)C(=O)N[C@@H](CCC(=O)O)C(=O)N[C@@H](C)C(=O)N[C@@H](CC(C)C)C(=O)N[C@@H](CCCCN)C(=O)N[C@@H](CCC(N)=O)C(=O)N[C@@H](CCCCN)C(=O)N[C@@H](CC(C)C)C(=O)N[C@@H](CCCCN)C(=O)O | < 3.80 | < 3.80 | – | cholesterol efflux (RAW264.7 [6]): 7%
3 | CC(C)C[C@H](NC(=O)[C@H](C)NC(=O)[C@H](CCC(=O)O)NC(=O)[C@H](CC(C)C)NC(=O)C(C)(C)NC(=O)[C@H](CCC(=O)O)NC(=O)[C@H](CC(N)=O)NC(=O)[C@H](CC(C)C)NC(=O)[C@H](CCCCN)NC(=O)[C@H](CCC(=O)O)NC(=O)[C@H](CCCNC(=N)N)NC(=O)[C@H](Cc1ccccc1)NC(=O)[C@H](CCC(=O)O)NC(=O)[C@H](CC(=O)O)NC(=O)[C@H](CC(C)C)NC(=O)[C@@H](NC(=O)[C@@H]1CCCN1)C(C)C)C(=O)N[C@@H](CCCCN)C(=O)N[C@@H](CCC(N)=O)C(=O)N[C@@H](CCCCN)C(=O)N[C@@H](CC(C)C)C(=O)N[C@@H](CCCCN)C(=O)O (H-PVLDEFREKLNE[Aib]LEALKQKLK-OH) | < 3.80 | < 3.80 | – | cholesterol efflux (RAW264.7 [7]): 6%
4 | C[C@@H]1[C@H](O)[C@@H](C)/C=C/C=C/C=C/C=C/C=C/C=C/C=C/[C@H](O[C@@H]2O[C@H](C)[C@@H](O)[C@H](N)[C@@H]2O)C[C@@H]2O[C@](O)(C[C@@H](O)C[C@@H](O)[C@H](O)CC[C@@H](O)C[C@@H](O)CC(=O)O[C@H]1C)C[C@H](O)[C@H]2C(=O)O [AMPHOTERICIN B] | – | – | 2 (≈ 2.16 µM) | –
5 | O=C(N[C@H](CO)[C@H](O)c1ccc([N+](=O)[O-])cc1)C(Cl)Cl [CHLORAMPHENICOL] | – | – | > 64 | –
